Data as given in PubChem BioAssay.
Activity calls are given as the source filed them.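 How the source made its calls, unless noted: active means viability at or under a set limit in both replicates, limit being median viability minus 3 SD (cut at about 48% in these data, passing the limit was not always enough); inconclusive means at or under the limit in just one replicate; inactive means at or above the limit in both replicates.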

Columns and labels:
[1] = Her2 expression decrease, cell viability multiplex – SKBR3 breast tumor cells, AlphaScreen, ATP viability, primary screen (AID 461;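 active means Her2 level under about 52% in both replicate screens, with viability over 70% of control, limit read from the data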;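 on Her2 level: lower value means less Her2 protein in the cells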;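 on viability: percent of carrier control wells set as 100% viability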); conditions: SKBR3 Her2 protein level, 18-24 h, measured here: SKBR3 viability, ATP luminescence, at 10 µM
[2] = target: Receptor tyrosine-protein kinase erbB-2 (Homo sapiens) (UniProt P04626); test: as above; conditions: 18-24 h, at 10 µM, stronger effect = lower value
[3] = reduced viability of SK-BR-3 breast cancer cells – cell-based, 24 h, human, pilot screen (AID 572;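 active means viability at or below 10% of carrier control in both of two separate runs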;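 further: compound exposure lasted between 18 and 24 h rather than exactly 24 h; 100% = carrier-treated control wells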); conditions: SK-BR-3 viability, CellTiter-Glo luminescence, at 10 µM, stronger effect = lower value
[4] = HUVEC growth inhibition – cell-based, human, primary screen (AID 575;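 active means viability at or below 30% in both replicate assays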;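 further: 100% = median of untreated cell wells with 0.1% DMSO on each plate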); conditions: HUVEC proliferation, CellTiter-Glo luminescence, 72 h; at 10 µM; stronger effect = lower value
Summary of the method: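 system = HUVEC primary cells | amount = 1250 cells/well | buffer or medium = supplemented EBM, 2% fetal bovine serum | dosing = single-point 10 µM, DMSO 0.1% final | times = 72 h compound incubation | detection = CTG luminescence | read-out = % viability relative to median vehicle-well signal on each plate | control set = vehicle and MePR control wells | format = collagen-coated 384-well format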

[5] = H69AR cell proliferation blockers – human, duplicate replicates, primary screen (AID 580); conditions: H69AR lung tumor cells viability, ATP luminescence, 72 h; at 10 µM; stronger effect = lower value;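 further: 100% = mean luminescence of untreated wells and 0% = no signal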
[6] = MRP1 drug-resistance reversers in H69AR cells – cell-based, doxorubicin co-treatment, pilot screen (AID 601;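 active means viability loss from added drug above about 55%, and viability with drug at most 40%, in both replicates, limit read from the data, passing the limit was not always enough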); conditions: CellTiter-Glo, 72 h, at 10 µM; for differential viability (reversal): stronger effect = higher value
[7] = yeast transport mutant growth inhibition pilot in 384-well plates, post-Golgi transport modulator project (AID 636; in the data active means inhibition above about 31%); conditions: absorbance 615 nm, about 18 h, stronger effect = higher value
[8] = growth suppression of yeast trafficking mutant, preliminary HTS, modulators of trafficking downstream of Golgi apparatus project, 1536-format plate, OD 615 nm (AID 637; in the data active means inhibition above about 30%); conditions: yeast transport mutant growth, absorbance 615 nm, 18 h; stronger effect = higher value
[9] = H69AR cells + 2 uM doxorubicin, measured here: viability with 2 uM doxorubicin, stronger effect = lower value
[10] = H69AR cells, compound alone cytotoxicity

Sequence of Receptor tyrosine-protein kinase erbB-2 (Homo sapiens) (P04626 whole entry, looked up): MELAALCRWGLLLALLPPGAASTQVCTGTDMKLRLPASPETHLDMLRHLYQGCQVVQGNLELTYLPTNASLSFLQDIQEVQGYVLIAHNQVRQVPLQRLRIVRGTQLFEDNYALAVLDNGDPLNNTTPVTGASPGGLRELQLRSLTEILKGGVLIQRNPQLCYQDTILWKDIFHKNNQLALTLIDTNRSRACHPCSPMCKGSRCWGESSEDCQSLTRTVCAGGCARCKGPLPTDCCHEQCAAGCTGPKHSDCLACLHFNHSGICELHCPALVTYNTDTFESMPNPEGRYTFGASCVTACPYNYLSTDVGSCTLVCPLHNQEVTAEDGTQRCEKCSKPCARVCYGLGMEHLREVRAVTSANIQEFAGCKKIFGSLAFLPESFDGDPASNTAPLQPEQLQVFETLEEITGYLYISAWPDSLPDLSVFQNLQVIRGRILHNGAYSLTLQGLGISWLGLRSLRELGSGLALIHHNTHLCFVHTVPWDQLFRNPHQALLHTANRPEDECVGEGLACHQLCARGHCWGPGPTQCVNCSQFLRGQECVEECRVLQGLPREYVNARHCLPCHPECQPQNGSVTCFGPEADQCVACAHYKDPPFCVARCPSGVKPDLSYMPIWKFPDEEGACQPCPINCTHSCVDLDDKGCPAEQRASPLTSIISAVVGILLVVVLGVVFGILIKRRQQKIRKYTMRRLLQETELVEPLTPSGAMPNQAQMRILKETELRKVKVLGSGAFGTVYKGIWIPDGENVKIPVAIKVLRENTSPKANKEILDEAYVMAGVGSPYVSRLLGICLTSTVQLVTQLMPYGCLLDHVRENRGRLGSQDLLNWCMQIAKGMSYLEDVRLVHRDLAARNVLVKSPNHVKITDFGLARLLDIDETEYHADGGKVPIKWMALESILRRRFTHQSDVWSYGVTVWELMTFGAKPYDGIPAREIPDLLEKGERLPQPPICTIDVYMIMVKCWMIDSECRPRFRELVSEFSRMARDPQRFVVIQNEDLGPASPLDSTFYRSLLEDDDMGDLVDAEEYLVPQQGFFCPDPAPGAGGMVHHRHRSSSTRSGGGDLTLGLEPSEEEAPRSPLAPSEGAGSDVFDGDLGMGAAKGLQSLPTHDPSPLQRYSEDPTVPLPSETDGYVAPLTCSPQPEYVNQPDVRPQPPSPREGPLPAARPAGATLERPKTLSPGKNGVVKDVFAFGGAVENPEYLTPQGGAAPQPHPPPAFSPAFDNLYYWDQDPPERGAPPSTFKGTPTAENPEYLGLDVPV

| SMILES | viability [1] [%] | Her2 level [2] | viability [3] | viability [4] | viability [5] | differential viability (reversal) ([6]; H69AR cells + 2 uM doxorubicin) | viability [6, 9] [%] | viability [6, 10] [%] | inhibition [7] | inhibition [8] |
| --- | --- | --- | --- | --- | --- | --- | --- | --- | --- | --- |
| O=C(COC(=O)c1cc(S(=O)(=O)N2CCOCC2)ccc1O)NCC1CCCO1 (stereo not given) | 91.5 | 85.5% (inactive) | 91.5% (inactive) | 98.7% (inactive) | 91% (inactive) | -3.47% (inactive) | 94.5 | 91 | -6.4% (inactive) | 8.36% (inactive) |
| CCOC(=O)N1CCN(Cc2nc3c(c(=O)[nH]c(=O)n3C)n2Cc2cc(C)ccc2C)CC1 | 102 | 105% (inactive) | 102% (inactive) | 112% (inactive) | 96.1% (inactive) | 7.95% (inactive) | 88.1 | 96.1 | -2.27% (inactive) | 0.32% (inactive) |
| c1ccc(CSCc2cn3ccsc3n2)cc1 | 93.5 | 95.5% (inactive) | 93.5% (inactive) | 104% (inactive) | 99.1% (inactive) | 14.5% (inactive) | 84.6 | 99.1 | -0.27% (inactive) | -3.49% (inactive) |
| CC(C)(C)n1nnnc1C(c1cccc(C#N)c1)N1CCC(Cc2ccccc2)CC1 (stereo not given) | 87.5 | 86% (inactive) | 87.5% (inactive) | 114% (inactive) | 86.1% (inactive) | -0.44% (inactive) | 86.6 | 86.1 | -0.79% (inactive) | 1.77% (inactive) |
| O=C(CCc1ccc(S(=O)(=O)N2CCOCC2)cc1)NCCc1ccccn1 | 100 | 102% (inactive) | 100% (inactive) | 94.8% (inactive) | 87.9% (inactive) | -13.7% (inactive) | 102 | 87.9 | -1.04% (inactive) | -4.13% (inactive) |
| O=C1CC(c2ccco2)CC(O)=C1C=NCC1NCCc2ccccc21 (stereo not given) | 78.5 | 98.5% (inactive) | 78.5% (inactive) | 91.5% (inactive) | 90.7% (inactive) | -3.47% (inactive) | 94.1 | 90.7 | -0.92% (inactive) | 7.14% (inactive) |
| O=C1C2C3C=CC(C3=C3CCCCC3)C2C(=O)N1c1ccccc1 (stereo not given) | 131 | 89.5% (inactive) | 131% (inactive) | 103% (inactive) | 95.8% (inactive) | 1.16% (inactive) | 94.7 | 95.8 | -3.12% (inactive) | -2.06% (inactive) |
| COc1ccc(S(=O)(=O)NCCOc2ccccc2)cc1OC | 94 | 90.5% (inactive) | 94% (inactive) | 97.7% (inactive) | 91.5% (inactive) | -2.55% (inactive) | 94.1 | 91.5 | 6.76% (inactive) | 2.3% (inactive) |
| OCc1nc2ccccc2n1CCCOc1ccccc1 | 80.5 | 102% (inactive) | 80.5% (inactive) | 90.6% (inactive) | 103% (inactive) | 16.7% (inactive) | 85.9 | 103 | -0.13% (inactive) | -0.83% (inactive) |
| CCCCCCNS(=O)(=O)c1ccc(Cl)s1 | 85 | 86.5% (inactive) | 85% (inactive) | 81.9% (inactive) | 89.1% (inactive) | 1.29% (inactive) | 87.8 | 89.1 | -4.4% (inactive) | 22.9% (inactive) |
| COc1cc(C2c3c(n[nH]c3C)C(=O)N2c2ccc(C)cc2)ccc1O (stereo not given) | 113 | 73% (inactive) | 113% (inactive) | 88.9% (inactive) | 101% (inactive) | 3.7% (inactive) | 97 | 101 | -3.87% (inactive) | -2.3% (inactive) |
| Oc1ccc(C=Nc2cccc3ncccc23)c(O)c1 | 103 | 84.5% (inactive) | 103% (inactive) | 80% (inactive) | 84.9% (inactive) | -3.45% (inactive) | 88.3 | 84.9 | -2.93% (inactive) | 0.81% (inactive) |
| CN(C)Cc1c(O)ccc2oc(Cc3ccccc3)cc12 | 90 | 86% (inactive) | 90% (inactive) | 91.2% (inactive) | 91% (inactive) | 11% (inactive) | 80 | 91 | -6.67% (inactive) | -2.42% (inactive) |
| Cn1c(=O)c2c(nc(NCc3ccco3)n2C/C=C/c2ccccc2)n(C)c1=O | 100 | 84.5% (inactive) | 100% (inactive) | 89.3% (inactive) | 101% (inactive) | 5.26% (inactive) | 96.1 | 101 | -1.69% (inactive) | 0.16% (inactive) |
| CN(C(=O)c1ccncc1)C1CC(C)(C)N(O)C(C)(C)C1 | 124 | 96.5% (inactive) | 124% (inactive) | 87.7% (inactive) | 92.3% (inactive) | -1.93% (inactive) | 94.2 | 92.3 | -7.11% (inactive) | -6.36% (inactive) |
| O=C(O)CCn1c(SCc2ccccc2)nc2ccccc21 | 116 | 107% (inactive) | 116% (inactive) | 112% (inactive) | 89.3% (inactive) | 12.2% (inactive) | 77 | 89.3 | -5.73% (inactive) | 5.65% (inactive) |
| CN(C)Cc1cn(CCC(=O)O)c2ccccc12 | 96 | 106% (inactive) | 96% (inactive) | 88.5% (inactive) | 101% (inactive) | 2.96% (inactive) | 98.2 | 101 | -1.22% (inactive) | -1.8% (inactive) |
| CC1(C)Cc2noc(N)c2C(C)(C)N1OC(=O)c1cccs1 | 103 | 95.5% (inactive) | 103% (inactive) | 99.1% (inactive) | 102% (inactive) | 8.28% (inactive) | 94.2 | 102 | -4.08% (inactive) | -5.08% (inactive) |
| O=C(O)c1cccc(NC(=O)C2C3C=CC(C3)C2C(=O)OCC(F)(F)C(F)F)c1 (stereo not given) | 102 | 91.5% (inactive) | 102% (inactive) | 94% (inactive) | 89% (inactive) | 0.695% (inactive) | 88.3 | 89 | -5.79% (inactive) | -1.33% (inactive) |
| CCOC(=O)c1sc(NC(=O)COC(=O)Cn2cnc3ccccc32)c(C(=O)OCC)c1C | 96 | 78% (inactive) | 96% (inactive) | 68.4% (inactive) | 71.2% (inactive) | -8.35% (inactive) | 79.6 | 71.2 | -0.26% (inactive) | -4.44% (inactive) |
| CC(C)(C)OC(=O)N1CC=C2C(C#N)=C(N)C(C#N)(C#N)[C@H](c3cccnc3)[C@H]2C1 | 88 | 100% (inactive) | 88% (inactive) | 81.1% (inactive) | 86.3% (inactive) | -12.4% (inactive) | 98.7 | 86.3 | -2.67% (inactive) | 14% (inactive) |
| Cc1cc(Cn2ccnc2)c(C)cc1Cn1ccnc1 | 82 | 91.5% (inactive) | 82% (inactive) | 107% (inactive) | 101% (inactive) | 6.74% (inactive) | 94.1 | 101 | -3.6% (inactive) | -0.32% (inactive) |
| CCCCCCC(=O)c1c(C)[nH]c(C(=O)OCC)c1C | 98 | 86.5% (inactive) | 98% (inactive) | 60.2% (inactive) | 92.7% (inactive) | 6.9% (inactive) | 85.8 | 92.7 | -5.73% (inactive) | 4.03% (inactive) |
| O=C1NCC(COCc2ccccc2)O1 (stereo not given) | 110 | 96% (inactive) | 110% (inactive) | 103% (inactive) | 108% (inactive) | 18.5% (inactive) | 89.4 | 108 | -5.6% (inactive) | 0% (inactive) |
| COc1ccc2[nH]c(=O)c(CN(Cc3cccs3)Cc3nnnn3C(C)(C)C)cc2c1 | 77.5 | 90% (inactive) | 77.5% (inactive) | 58.7% (inactive) | 73.5% (inactive) | 7.29% (inactive) | 66.2 | 73.5 | -6.13% (inactive) | -0.95% (inactive) |
| O=C1c2ccccc2C(Nc2ccc3nc(-c4cccnc4)[nH]c3c2)N1Cc1ccco1 (stereo not given) | 88.5 | 108% (inactive) | 88.5% (inactive) | 87.5% (inactive) | 91.2% (inactive) | 10.1% (inactive) | 81.1 | 91.2 | 2.44% (inactive) | -4.17% (inactive) |
| O=C(Nc1nccs1)c1ccc(Cl)c(S(=O)(=O)N2CCCCC2)c1 | 89 | 65% (inactive) | 89% (inactive) | 84.3% (inactive) | 87.2% (inactive) | -9.49% (inactive) | 96.7 | 87.2 | -5.81% (inactive) | 3.83% (inactive) |
| CC(NC(=O)NCCCC(=O)O)(C(F)(F)F)C(F)(F)F | 104 | 82% (inactive) | 104% (inactive) | 97.6% (inactive) | 105% (inactive) | 8.72% (inactive) | 96.5 | 105 | -7.53% (inactive) | 1.59% (inactive) |
